In brackets after ≈: the same amount, converted by molar mass.
How the values were obtained:
B16 = assay: Cytotoxicity against mouse B16 cells after 72 hrs by MTT assay; format: functional, cell-based; conditions: B16, 72 h
How it was run: (§1)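 Murine B16 melanoma and L1210 lymphoma cells in culture were exposed to compound continuously for 72 h. Viability was read by MTT assay, and IC₅₀ was derived from growth inhibition.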

L1210 = assay: Cytotoxicity against mouse L1210 cells after 72 hrs by MTT assay; format: functional, cell-based; conditions: L1210, 72 h; how it was run: as §1
MDA-MB-435 [1] = assay: Ratio of EC50 for interphase microtubule depolymerization in rat A10 cells to IC50 for cytotoxicity against human MDA-MB-435 cells; format: functional
UACC-257 = assay: Growth inhibition of human UACC257 cells; format: functional
A10 = assay: Induction of interphase microtubule depolymerization in rat A10 cells; format: functional, cell-based
SF-539 = assay: Growth inhibition of human SF539 cells; format: functional
SNB-19 = assay: Growth inhibition of human SNB19 cells; format: functional
CAKI-1 = assay: Growth inhibition of human Caki1 cells; format: functional
MDA-MB-435 [2] = assay: Cytotoxicity against human MDA-MB-435 cells after 48 hrs by SRB assay; format: functional, cell-based; conditions: MDA-MB-435, 48 h
Malme-3M = assay: Growth inhibition of human MALME-3M cells; format: functional
[3] = Aqueous solubility of the compound; format: physicochemical
How it was run: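 Maximum aqueous solubility was measured with a modified filter-plate solubility protocol.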

SK-OV-3 = assay: Growth inhibition of human SKOV3 cells; format: functional
LOX IMVI = assay: Growth inhibition of human LOXIMVI cells; format: functional
HCT-116 = assay: Growth inhibition of human HCT116 cells; format: functional
BT-549 = assay: Growth inhibition of human BT549 cells; format: functional
SF-295 = assay: Growth inhibition of human SF295 cells; format: functional
NCI-H23 = assay: Growth inhibition of human NCI-H23 cells; format: functional
MOLT-4 = assay: Growth inhibition of human MOLT4 cells; format: functional
SK-MEL-5 = assay: Growth inhibition of human SK-MEL-5 cells; format: functional
NCI-H322M = assay: Growth inhibition of human NCI-H322M cells; format: functional
MDA-MB-231 = assay: Growth inhibition of human MDA-MB-231 cells; format: functional
T47D = assay: Growth inhibition of human T47D cells; format: functional; conditions: read-out: pTGI
U-251 = assay: Growth inhibition of human U251 cells; format: functional
NCI-H522 = assay: Growth inhibition of human NCI-H522 cells; format: functional
RXF 393 = assay: Growth inhibition of human RXF393 cells; format: functional
HL-60(TB) = assay: Growth inhibition of human HL-60(TB) cells; format: functional

In the case of `COc1cc([C@@H]2C(C)=NN(C(C)=O)[C@H]2c2ccccc2)cc(OC)c1OC` (relative stereo), the IC50 (B16) is reported as > 100 µM and the IC50 (L1210) is reported as 47 µM.

Molecule `COc1cc([C@@H]2C(C)=NN(C(C)=O)[C@H]2c2ccc(C)cc2)cc(OC)c1OC` (relative stereo) has an IC50 (B16) of 45.5 µM and an IC50 (L1210) of 6 µM.

For `COc1cc([C@@H]2C(C)=NN(C(C)=O)[C@H]2c2ccc(Cl)cc2)cc(OC)c1OC` (relative stereo), the IC50 (B16) was > 100 µM and the IC50 (L1210) was > 100 µM.

For `COc1cc([C@@H]2C(C)=NN(C(C)=O)[C@H]2c2ccc(Br)cc2)cc(OC)c1OC` (relative stereo), the IC50 (B16) was > 100 µM and the IC50 (L1210) was 33 µM.

In the case of `COc1cc([C@@H]2C(C)=NN(C(C)=O)[C@H]2c2ccc([N+](=O)[O-])cc2)cc(OC)c1OC` (relative stereo), the IC50 (B16) is reported as > 100 µM and the IC50 (L1210) is reported as > 100 µM.

With `COc1ccc([C@H]2[C@H](c3cc(OC)c(OC)c(OC)c3)C(C)=NN2C(C)=O)cc1` (relative stereo) the IC50 (B16) was 95 µM and the IC50 (L1210) was 8.4 µM.

With `COc1cc([C@@H]2C(C)=NN(C(C)=O)[C@H]2c2cccc([N+](=O)[O-])c2)cc(OC)c1OC` (relative stereo) the IC50 (B16) was > 100 µM and the IC50 (L1210) was > 100 µM.

With `COc1cc([C@@H]2C(C)=NN(C(C)=O)[C@H]2c2ccc(Cl)c(Cl)c2)cc(OC)c1OC` (relative stereo) the IC50 (B16) was > 100 µM and the IC50 (L1210) was 36 µM.

With `COc1ccc([C@H]2[C@H](c3cc(OC)c(OC)c(OC)c3)C(C)=NN2C(C)=O)cc1OC` (relative stereo) the IC50 (B16) was > 100 µM and the IC50 (L1210) was 34 µM.

For `COc1ccc([C@H]2[C@H](c3cc(OC)c(OC)c(OC)c3)C(C)=NN2C(C)=O)cc1O` (relative stereo), the Ratio (MDA-MB-435 [1]) was 4.5, the GI50 (UACC-257) was > 100 µM and the TGI (UACC-257; read-out: pTGI) was > 100 µM. It also gave an EC50 (A10) of 4.1 µM, a GI50 (SF-539) of 0.741 µM and a TGI (SF-539; read-out: pTGI (converted)) of 4.37 µM. The GI50 (SNB-19) was 4.37 µM, the TGI (SNB-19; read-out: pTGI) was > 100 µM and the GI50 (CAKI-1) was 5.37 µM. For the same molecule, the TGI (CAKI-1; read-out: pTGI) was > 100 µM, the IC50 (MDA-MB-435 [2]) was 0.9 µM and the GI50 (Malme-3M) was 0.891 µM. The TGI (Malme-3M; read-out: pTGI) was > 100 µM, the IC50 (B16) was 6.8 µM and the solubility [3] was 372 µM (≈ 154 µg/mL). The GI50 (SK-OV-3) was 2.19 µM, the TGI (SK-OV-3; read-out: pTGI (converted)) was 9.55 µM and the GI50 (LOX IMVI) was 2.24 µM. For the same molecule, the TGI (LOX IMVI; read-out: pTGI) was > 100 µM, the IC50 (L1210) was 3.3 µM and the GI50 (HCT-116) was 3.02 µM. For the same molecule, the TGI (HCT-116; read-out: pTGI (converted)) was 34.7 µM, the GI50 (BT-549) was 1.45 µM and the TGI (BT-549; read-out: pTGI) was > 100 µM. For the same molecule, the GI50 (SF-295) was 2.57 µM, the TGI (SF-295; read-out: pTGI) was > 100 µM and the GI50 (NCI-H23) was 3.72 µM. For the same molecule, the TGI (NCI-H23; read-out: pTGI) was > 100 µM, the GI50 (MOLT-4) was 5.75 µM and the TGI (MOLT-4; read-out: pTGI) was > 100 µM. The GI50 (SK-MEL-5) was 1.17 µM, the TGI (SK-MEL-5; read-out: pTGI (converted)) was 14.1 µM and the GI50 (NCI-H322M) was 4.27 µM. For the same molecule, the TGI (NCI-H322M; read-out: pTGI (converted)) was 51.3 µM, the GI50 (MDA-MB-231) was 4.07 µM and the TGI (MDA-MB-231; read-out: pTGI) was > 100 µM. The TGI (T47D) was > 100 µM, the GI50 (U-251) was 3.24 µM and the TGI (U-251; read-out: pTGI) was > 100 µM. The GI50 (NCI-H522) was 0.372 µM, the TGI (NCI-H522; read-out: pTGI (converted)) was 11.7 µM and the GI50 (RXF 393) was 3.09 µM. For the same molecule, the TGI (RXF 393; read-out: pTGI) was > 100 µM, the GI50 (HL-60(TB)) was 1.78 µM and the TGI (HL-60(TB); read-out: pTGI (converted)) was 7.76 µM.

In the case of `COc1ccc([C@H]2[C@H](c3cc(OC)c(OC)c(OC)c3)C(C)=NN2C(C)=O)cc1[N+](=O)[O-]` (relative stereo), the IC50 (B16) is reported as > 100 µM and the IC50 (L1210) is reported as 32.5 µM.

In the case of `COc1ccc(OC)c([C@H]2[C@H](c3cc(OC)c(OC)c(OC)c3)C(C)=NN2C(C)=O)c1` (relative stereo), the IC50 (B16) is reported as > 100 µM and the IC50 (L1210) is reported as > 100 µM.

For `COc1cc([C@@H]2C(C)=NN(C(C)=O)[C@H]2c2cc(OC)c(OC)c(OC)c2)cc(OC)c1OC` (relative stereo), the IC50 (B16) was > 100 µM and the IC50 (L1210) was > 100 µM.

Work on `COc1ccc(/C=C\c2cc(OC)c(OC)c(OC)c2)cc1O` [COMBRETASTATIN A4] yielded an IC50 (B16) of 0.002 µM and an IC50 (L1210) of 0.003 µM.

— ChEMBL document CHEMBL1800024, “A novel class of trans-methylpyrazoline analogs of combretastatins: synthesis and in-vitro biological testing” (Eur J Med Chem, 2011)
